# Shown is part of a subset that was picked to be rich in hits.
# T cruzi HTS: blocks T. cruzi growth inside host cells; intracellular Trypanosoma cruzi in host cells, plate reader; activity score (inhibition), % at 5.01 µM; actives 4.9% (n = 22,000); in the data active = activity score above about 55%;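 note: parasites and compound incubated about four days before reading; 0% = median of neutral control wells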
# A1 apoptosis 2: A1 inhibition read as caspase activation; MEF A1-2A-BIM cells, caspase-Glo luminescence, 3 h; percent of clofoctol response, DMSO zero; caspase activation, % (concentration not given with the values); 24,000 tested, under 10 active; AID 2465; in the data active = caspase activation above about 5.9%
#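 System: mouse embryonic fibroblasts co-expressing A1 and BIM (A1-2A-BIM), primed for A1 dependence; amount: 2500 cells/well; doses: 50 nL pinned compound; schedule: cells settled overnight, compound exposure 3 h at 37 °C, 5% CO2; detection: Caspase-Glo 3/7 luminescence, 1 h at room temperature; read-out: Caspase-3/7 activation, seen as rise in luminescence signal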
# INS-1E rescue: preserves ATP levels in cytokine-treated INS-1E cells; INS-1E cytokine-induced death, ATP luminescence, 48 h; normalised: neutral wells 0, positive control 100; protection from cytokine-induced ATP loss, % at 10 µM; actives 0.1% (n = 20,000); AID 488910;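 active = mean replicate protection from cytokine-induced ATP loss at least 50% and at least 75% of replicates each reaching 50%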
#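 Assay system: INS-1E rat insulinoma cells. Amount: 8000 cells per well. Medium: phenol-red-free RPMI with 5% fetal bovine serum. Reagent: IL-1β, TNF-α and IFN-γ cytokine mix. Doses: one compound concentration, pin transfer. Schedule: 48 h co-treatment, 10 min post-lysis read. Detection: CellTiter-Glo luminescence measuring cellular ATP.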
# * = called active by the depositor; . = no result shown.
SMILES,T cruzi HTS,A1 apoptosis 2,INS-1E rescue
C[C@@H]1CN([C@@H](C)CO)C(=O)c2cccc(NC(=O)c3ccncc3)c2O[C@@H]1CN(C)CC1CCCCC1,-3,.,-4
C[C@H](CO)N1C[C@H](C)[C@H](CN(C)Cc2ccc(-c3ccccc3)cc2)Oc2ccc(NC(=O)Cc3ccccc3)cc2CC1=O,47,.,-18
Cc1nc(S(=O)(=O)N[C@@H]2CCN(Cc3ccc(OCCO)cc3)C2)cn1C,.,-1,.
C[C@H](CO)N1C[C@H](C)[C@H](CN(C)S(=O)(=O)c2ccccc2)Oc2ccc(NC(=O)Nc3ccc(F)cc3)cc2C1=O,-5,-1,3
C[C@@H]1CN([C@H](C)CO)C(=O)CCCn2nncc2CO[C@H]1CN(C)C(=O)C1CC1,-3,-1,.
C[C@H](CO)N1C[C@H](C)[C@H](CN(C)S(=O)(=O)c2ccccc2)Oc2ncc(C#Cc3cccc(F)c3)cc2C1=O,47,0,.
C[C@H](CO)N1C[C@H](C)[C@H](CN(C)S(=O)(=O)c2ccc(F)cc2)Oc2ncc(C#Cc3ccccc3)cc2C1=O,62*,.,.
C[C@@H]1CN([C@@H](C)CO)C(=O)c2cccc(NS(=O)(=O)c3ccccc3)c2O[C@@H]1CN(C)Cc1ccc(-c2ccccc2)cc1,87*,.,-72
C[C@H](CO)N1C[C@H](C)[C@H](CN(C)S(=O)(=O)c2ccc(Cl)cc2)Oc2ccc(NS(=O)(=O)c3ccc(Cl)cc3)cc2C1=O,64*,-1,.
C[C@@H]1CN([C@@H](C)CO)C(=O)c2cccc(NC(=O)c3nc4ccccc4s3)c2O[C@H]1CN(C)Cc1ccc(C(=O)Nc2ccccc2N)cc1,70*,.,19
C[C@@H]1CN([C@@H](C)CO)C(=O)c2cccc(NC(=O)Nc3ccccc3)c2O[C@H]1CN(C)Cc1ccc(C(=O)Nc2ccccc2N)cc1,49,0,8
O=C(N/N=C/c1ccc2ccccc2c1O)c1ccccn1,61*,-4,-107
C[C@@H]1CN([C@H](C)CO)C(=O)Cc2cc(N(C)C)ccc2O[C@@H]1CN(C)Cc1ccc(C(F)(F)F)cc1,-4,-1,-1
C[C@@H]1CN([C@H](C)CO)C(=O)c2cc(NC(=O)CCCN(C)C)ccc2O[C@@H]1CN(C)Cc1ccncc1,0,.,-2
C[C@@H]1CN([C@@H](C)CO)C(=O)c2cc(NC(=O)Nc3ccc4c(c3)OCO4)ccc2O[C@H]1CN(C)Cc1ccc(C(=O)Nc2ccccc2N)cc1,55,0,-19
CC(C)NC(=O)N(C)C[C@H]1OCCCC[C@H](C)Oc2ccc(NC(=O)Nc3ccccc3)cc2C(=O)N([C@@H](C)CO)C[C@H]1C,.,-1,.
C[C@@H]1CN([C@H](C)CO)C(=O)c2cccc(NC(=O)Nc3ccc(C(F)(F)F)cc3)c2O[C@@H]1CN(C)Cc1ccc(-c2ccccc2)cc1,34,0,-59
C[C@@H]1CN([C@H](C)CO)C(=O)CCCn2cc(nn2)CO[C@@H]1CN(C)C(=O)Nc1ccnc(N2CCOCC2)c1,-11,2,.
C[C@H](CO)N1C[C@H](C)[C@H](CN(C)Cc2ccc(Oc3ccccc3)cc2)Oc2ccc(NC(=O)Nc3ccc(C(F)(F)F)cc3)cc2CC1=O,64*,2,-52
C[C@H](CO)N1C[C@H](C)[C@H](CN(C)Cc2ccc3c(c2)OCO3)Oc2c(NC(=O)c3cnccn3)cccc2C1=O,1,.,1
C[C@@H]1CN([C@@H](C)CO)C(=O)Cc2cc(NS(=O)(=O)c3cccs3)ccc2O[C@@H]1CN(C)Cc1ccc(C(=O)Nc2ccccc2N)cc1,62*,0,-7
C[C@H]1CN([C@@H](C)CO)C(=O)c2cc(NC(=O)Nc3cccc4ccccc34)ccc2O[C@H]1CN(C)Cc1ccc(C(=O)O)cc1,-8,0,-1
O=C(CCCCC(=O)N/N=C/c1cccc(O)c1)NO,-22,.,-1
COc1ccc(S(=O)(=O)Nc2ccc3c(c2)CC(=O)N([C@H](C)CO)C[C@@H](C)[C@@H](CN(C)S(=O)(=O)c2cccs2)O3)cc1,77*,-1,-1
C[C@H]1CN([C@@H](C)CO)C(=O)Cc2cc(N(C)C)ccc2O[C@H]1CN(C)Cc1ccc(C(=O)Nc2ccccc2N)cc1,62*,.,32
COc1ccc(S(=O)(=O)Nc2ccc3c(c2)C(=O)N([C@H](C)CO)C[C@H](C)[C@@H](CN(C)C(=O)Nc2ccc(C(F)(F)F)cc2)OCCCC[C@@H](C)O3)cc1,37,1,-7
